Source: ChEMBL document CHEMBL1122773 (1984)
In brackets after ≈: the same amount, converted by molar mass.

Experiments:
Mus musculus [1] = experiment: Bioactivity in blood, in Bacteroides fragilis infected mice following subcutaneous dose of 200 mg/kg after 360 mins of bleeding; type: functional
Summary of the method: (§1)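 On day 7 post-infection, groups of five mice were given a single 200 mg/kg subcutaneous dose and killed at set times. Blood was taken by cardiac puncture and abscesses were excised. Activity was measured by standard microbiological assay.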

Mus musculus [2] = experiment: Bioactivity in abscess, in Bacteroides fragilis infected mice following subcutaneous dose of 200 mg/kg after 90 mins of bleeding; type: functional; summary of the method: as §1
Staphylococcus aureus [3] = experiment: In vitro antibacterial activity against the aerobic Staphylococcus aureus (Strain UC no.6686); type: functional
Summary of the method: (§2)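 Broth microdilution in brain/heart infusion broth with twofold drug dilutions. Inoculum was a standardized suspension giving 10⁵ viable cells/mL final. Plates were incubated 20 h at 37 °C. MIC (mcg/mL) = lowest concentration with no visible growth.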

Mus musculus [4] = experiment: Bioactivity in abscess, in Bacteroides fragilis infected mice following subcutaneous dose of 200 mg/kg after 45 mins of bleeding; type: functional; summary of the method: as §1
Staphylococcus aureus [5] = experiment: In vitro antibacterial activity against the aerobic Staphylococcus aureus (Strain UC no.6692); type: functional; summary of the method: as §2
Cutibacterium acnes = experiment: In vitro antibacterial activity against the anaerobic Propionibacterium acnes(Strain UC no.6575); type: functional
Summary of the method: (§3)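 Agar dilution with serial twofold drug dilutions in Schaedler broth mixed into molten Wilkens-Chalgren agar. Plates prereduced 3 h under 85% N2/10% H2/5% CO2. Strains grown 48 h on Schaedler agar, suspended to 0.5 McFarland, and 0.001 mL spotted by replicator. All steps done anaerobically. Incubation 48 h at 37 °C. MIC is the least drug inhibiting growth; a faint film or fewer than three colonies scored negative.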

Clostridium tetani = experiment: In vitro antibacterial activity against the anaerobic Clostridium tetani(Strain UC no.6521); type: functional
Summary of the method: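 Agar dilution under anaerobic conditions. Serial twofold drug dilutions in Schaedler broth were mixed with molten Wilkins-Chalgren agar. Plates were prereduced 3 h (85% N2, 10% H2, 5% CO2). Strains were grown 48 h on Schaedler agar, suspended to 0.5 McFarland, and 0.001 mL spotted by replicator. Incubation was anaerobic, 37 °C, 48 h.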

Staphylococcus aureus [6] = experiment: In vitro antibacterial activity against the aerobic Staphylococcus aureus (Strain UC no.6695); type: functional; summary of the method: as §2
Staphylococcus aureus [7] = experiment: In vitro antibacterial activity against the aerobic Staphylococcus aureus (Strain UC no.6694); type: functional; summary of the method: as §2
Staphylococcus aureus [8] = experiment: In vitro antibacterial activity for minimum inhibition concentration (MIC) required to inhibit growth of Staphylococcus aureus; type: functional
Summary of the method: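 Broth microdilution in brain/heart infusion broth, inoculated with a standardized suspension to a final 10^5 viable cells/mL. Incubation 20 h at 37 °C. MIC read as the lowest concentration preventing visible growth.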

Mus musculus [9] = experiment: Bioactivity in abscess, in Bacteroides fragilis infected mice following subcutaneous dose of 200 mg/kg after 120 mins of bleeding; type: functional; summary of the method: as §1
Mus musculus [10] = experiment: Bioactivity in blood, in Bacteroides fragilis infected mice following subcutaneous dose of 200 mg/kg after 90 mins of bleeding; type: functional; summary of the method: as §1
Mus musculus [11] = experiment: Bioactivity in abscess, in Bacteroides fragilis infected mice following subcutaneous dose of 200 mg/kg after 15 mins of bleeding; type: functional; summary of the method: as §1
Mus musculus [12] = experiment: Bioactivity in abscess, in Bacteroides fragilis infected mice following subcutaneous dose of 200 mg/kg after 360 mins of bleeding; type: functional; summary of the method: as §1
Mus musculus [13] = experiment: Bioactivity in abscess, in Bacteroides fragilis infected mice following subcutaneous dose of 200 mg/kg after 150 mins of bleeding; type: functional; summary of the method: as §1
[14] = system: Peptoniphilus asaccharolyticus; experiment: In vitro antibacterial activity against the anaerobic Peptoccus aerogenes (Strain UC no.6319); type: functional; summary of the method: as §3
[15] = In vitro antibacterial activity against the aerobic […] I(Strain UC no.41); type: functional; summary of the method: as §2
Mus musculus [16] = experiment: Bioactivity in abscess, in Bacteroides fragilis infected mice following subcutaneous dose of 200 mg/kg after 60 mins of bleeding; type: functional; summary of the method: as §1
Mus musculus [17] = experiment: Bioactivity in abscess, in Bacteroides fragilis infected mice following subcutaneous dose of 200 mg/kg after 30 mins of bleeding; type: functional; summary of the method: as §1
Proteus vulgaris = experiment: In vitro antibacterial activity against the aerobic Proteus vulgaris (Strain UC no.93); type: functional; summary of the method: as §2
Staphylococcus aureus [18] = experiment: In vitro antibacterial activity against the aerobic Staphylococcus aureus (Strain UC no.6691); type: functional; summary of the method: as §2
Escherichia coli = experiment: In vitro antibacterial activity against the aerobic Escherichia coli (Strain UC no.45); type: functional; summary of the method: as §2
Mus musculus [19] = experiment: Bioactivity in blood, in Bacteroides fragilis infected mice following subcutaneous dose of 200 mg/kg after 15 mins of bleeding; type: functional; summary of the method: as §1
Staphylococcus aureus [20] = experiment: In vitro antibacterial activity against the aerobic Staphylococcus aureus (Strain UC no.6696); type: functional; summary of the method: as §2
[21] = In vitro antibacterial activity against the aerobic […] (Strain UC no.871); type: functional; summary of the method: as §2
Clostridium cadaveris = experiment: In vitro antibacterial activity against the anaerobic Clostridium cadaveris (Strain UC no.6510); type: functional; summary of the method: as §3
[22] = In vitro antibacterial activity against the aerobic Salmonella schottmuelleri (Strain UC no.126); type: functional; summary of the method: as §2
Staphylococcus aureus [23] = experiment: In vitro antibacterial activity against the aerobic Staphylococcus aureus (Strain UC no.6693); type: functional; summary of the method: as §2
Mus musculus [24] = experiment: Bioactivity in blood, in Bacteroides fragilis infected mice following subcutaneous dose of 200 mg/kg after 60 mins of bleeding; type: functional; summary of the method: as §1
Staphylococcus aureus [25] = experiment: In vitro antibacterial activity against the aerobic Staphylococcus aureus (Strain UC no.746); type: functional; summary of the method: as §2
Mus musculus [26] = experiment: Bioactivity in blood, in Bacteroides fragilis infected mice following subcutaneous dose of 200 mg/kg after 30 mins of bleeding; type: functional; summary of the method: as §1
Mus musculus [27] = experiment: Bioactivity in blood, in Bacteroides fragilis infected mice following subcutaneous dose of 200 mg/kg after 45 mins of bleeding; type: functional; summary of the method: as §1
[28] = In vitro antibacterial activity against the aerobic […] (Strain UC no.153); type: functional; summary of the method: as §2
Mus musculus [29] = experiment: Bioactivity in blood, in Bacteroides fragilis infected mice following subcutaneous dose of 200 mg/kg after 150 mins of bleeding; type: functional; summary of the method: as §1
[30] = In vitro antibacterial activity against the aerobic […] III(Strain UC no.3213); type: functional; summary of the method: as §2
Staphylococcus aureus [31] = experiment: In vitro antibacterial activity against the aerobic Staphylococcus aureus (Strain UC no.570); type: functional; summary of the method: as §2
Mus musculus [32] = experiment: Bioactivity in blood, in Bacteroides fragilis infected mice following subcutaneous dose of 200 mg/kg after 120 mins of bleeding; type: functional; summary of the method: as §1
Klebsiella pneumoniae = experiment: In vitro antibacterial activity against the aerobic Klebsiella pneumoniae (Strain UC no.58); type: functional; summary of the method: as §2
Streptococcus pyogenes = experiment: In vitro antibacterial activity against the aerobic Streptococcus pyogenes (Strain UC no.152)
Staphylococcus aureus [33] = experiment: In vitro antibacterial activity against the aerobic Staphylococcus aureus (Strain UC no.571); type: functional; summary of the method: as §2
Staphylococcus aureus [34] = experiment: In vitro antibacterial activity against the aerobic Staphylococcus aureus (Strain UC no.6688); type: functional; summary of the method: as §2
Staphylococcus aureus [35] = experiment: In vitro antibacterial activity against the aerobic Staphylococcus aureus (Strain UC no.6675); type: functional; summary of the method: as §2
Pseudomonas aeruginosa = experiment: In vitro antibacterial activity against the aerobic Pseudomonas aeruginosa (Strain UC no.95); type: functional; summary of the method: as §2
Staphylococcus aureus [36] = experiment: In vitro antibacterial activity against the aerobic Staphylococcus aureus (Strain UC no.6689); type: functional; summary of the method: as §2
Staphylococcus aureus [37] = experiment: In vitro antibacterial activity against the aerobic Staphylococcus aureus (Strain UC no.76); type: functional; summary of the method: as §2

CC[C@@H]1CCN[C@H](C(=O)N[C@@H]([C@H]2O[C@H](SC)[C@H](O)[C@@H](O)[C@H]2O)[C@H](C)Cl)C1 [PIRLIMYCIN]
B (Mus musculus [1]): 4 ug (g of abscess)-1 | A (Mus musculus [2]): 31 ug (g of abscess)-1 | MIC (Staphylococcus aureus [3]): 0.2 µg/mL (≈ 0.487 µM) | A (Mus musculus [4]): 32 ug (g of abscess)-1 | MIC (Staphylococcus aureus [5]): > 25 µg/mL | MIC (Cutibacterium acnes): 0.06 µg/mL (≈ 0.146 µM) | MIC (Clostridium tetani): < 0.03 µg/mL | MIC (Staphylococcus aureus [6]): 0.39 µg/mL (≈ 0.949 µM) | MIC (Staphylococcus aureus [7]): > 25 µg/mL | MIC (Staphylococcus aureus [8]): 0.1 µg/mL (≈ 0.243 µM) | A (Mus musculus [9]): 22 ug (g of abscess)-1 | B (Mus musculus [10]): 14 ug (g of abscess)-1 | A (Mus musculus [11]): 58 ug (g of abscess)-1 | A (Mus musculus [12]): 15 ug (g of abscess)-1 | A (Mus musculus [13]): 19 ug (g of abscess)-1 | MIC [14]: 0.06 µg/mL (≈ 0.146 µM) | MIC [15]: < 0.012 µg/mL | A (Mus musculus [16]): 31 ug (g of abscess)-1 | A (Mus musculus [17]): 48 ug (g of abscess)-1 | MIC (Proteus vulgaris): > 25 µg/mL | MIC (Staphylococcus aureus [18]): 0.2 µg/mL (≈ 0.487 µM) | MIC (Escherichia coli): > 25 µg/mL | B (Mus musculus [19]): 39 ug (g of abscess)-1 | MIC (Staphylococcus aureus [20]): 0.39 µg/mL (≈ 0.949 µM) | MIC [21]: < 0.012 µg/mL | MIC (Clostridium cadaveris): 0.06 µg/mL (≈ 0.146 µM) | MIC [22]: > 25 µg/mL | MIC (Staphylococcus aureus [23]): 0.78 µg/mL (≈ 1.9 µM) | B (Mus musculus [24]): 20 ug (g of abscess)-1 | MIC (Staphylococcus aureus [25]): 0.05 µg/mL (≈ 0.122 µM) | B (Mus musculus [26]): 43 ug (g of abscess)-1 | B (Mus musculus [27]): 25 ug (g of abscess)-1 | MIC [28]: 0.05 µg/mL (≈ 0.122 µM) | B (Mus musculus [29]): 8 ug (g of abscess)-1 | MIC [30]: < 0.012 µg/mL | MIC (Staphylococcus aureus [31]): 0.39 µg/mL (≈ 0.949 µM) | B (Mus musculus [32]): 10 ug (g of abscess)-1 | MIC (Klebsiella pneumoniae): > 25 µg/mL | MIC (Streptococcus pyogenes): < 0.012 µg/mL | MIC (Staphylococcus aureus [33]): 0.78 µg/mL (≈ 1.9 µM) | MIC (Staphylococcus aureus [34]): > 25 µg/mL | MIC (Staphylococcus aureus [35]): 0.39 µg/mL (≈ 0.949 µM) | MIC (Pseudomonas aeruginosa): > 25 µg/mL | MIC (Staphylococcus aureus [36]): 0.78 µg/mL (≈ 1.9 µM) | MIC (Staphylococcus aureus [37]): 0.1 µg/mL (≈ 0.243 µM)
